Test results: ChEMBL document CHEMBL1155242, “Radiolabeled 5-iodo-3'-O-(17beta-succinyl-5alpha-androstan-3-one)-2'-deoxyuridine and its 5'-monophosphate for imaging and therapy of androgen receptor-positive cancers: synthesis and biological evaluation” (J Med Chem, 2009); call rule not given here

Experiments:
[1] = target: T1, Sex hormone-binding globulin (Oryctolagus cuniculus, UniProt P15196); assay: Binding affinity to rabbit sex hormone binding globulin at 10 to 20 uCi/mL after 60 mins by size-exclusion HPLC analysis; type: ADME; details: 1 h
T1 sequence (P15196 whole entry): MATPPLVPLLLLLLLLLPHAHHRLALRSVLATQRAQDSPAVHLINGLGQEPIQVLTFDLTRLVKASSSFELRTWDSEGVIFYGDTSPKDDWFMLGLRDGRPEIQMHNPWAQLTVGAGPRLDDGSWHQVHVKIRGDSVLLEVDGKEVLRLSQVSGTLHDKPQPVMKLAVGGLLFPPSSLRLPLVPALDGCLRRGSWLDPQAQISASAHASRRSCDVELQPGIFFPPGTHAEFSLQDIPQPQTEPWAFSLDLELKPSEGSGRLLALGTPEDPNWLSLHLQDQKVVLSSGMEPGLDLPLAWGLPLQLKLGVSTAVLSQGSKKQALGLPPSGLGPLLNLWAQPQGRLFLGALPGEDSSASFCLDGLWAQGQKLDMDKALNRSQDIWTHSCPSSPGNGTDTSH
Outline: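 Radioligand incubated 60 min in rabbit serum; size-exclusion HPLC as for SHBG binding (phosphate/Na2SO4 pH 6.8, then CH3CN gradient) for SHBG-bound peak, with extracts run on C18 for intact compound.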

OVCAR-3 [2] = assay: Cytotoxicity against human OVCAR-3 cells expressing androgen receptor at 5 uCi/mL after 24 hrs; type: functional
[3] = Stability in human OVCAR-3 cells expressing androgen receptor assessed as half life at 0.01 to 5 uCi/mL by silica gel instant thin layer chromatography; type: ADME, cell-based
[4] = Biodistribution in peritoneum of athymic NCr mouse xenografted with human OVCAR-3 cells at 1.12 uCi, ip after 24 hrs by gamma counting; type: ADME, organism-based; details: in vivo
[5] = Chemical stability in RPMI-1640 serum-free medium assessed as compound hydrolysis at 12.2 uCi after 24 hrs by HPLC analysis; type: physicochemical; details: read-out: Activity
[6] = Ratio of drug level in tumor to liver in athymic NCr mouse xenografted with human OVCAR-3 cells at 180 uCi, ip administered 9 days after tumor implantation as six fractionated doses every 4 days measured after 1.5 hrs by gamma counting; type: ADME, organism-based; details: in vivo
OVCAR-3 [7] = assay: Cellular uptake in human OVCAR-3 cells expressing androgen receptor at 1.75 uCi/mL; type: ADME, cell-based; details: TDE = time-dependent effect
Outline: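 NIH:OVCAR-3 cells in complete RPMI-1640 exposed to the radioligand for 24 h (concentration series) or at 1.75 μCi/mL for set times; medium then replaced and cells cultured further 24–48 h; whole-cell and DNA uptake in cpm/cell.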

Mus musculus = assay: Toxicity in athymic NCr mouse xenografted with human OVCAR-3 cells assessed as hematocrit level at 0.25 mCi, ip administered 31 days after tumor implantation as single bolus dose measured 55 days after implantation by gamma counting in presence of SHBG (Rvb= 51.4 +/- 1.6 %); type: organism-based; details: in vivo, 1320 h
Spleen = assay: Biodistribution in spleen of athymic NCr mouse xenografted with human OVCAR-3 cells assessed per gram of tissue at an average 39.5 uCi/dose, ip administered 9 days after tumor implantation as six fractionated doses every 4 days measured after 2 weeks of last dose by gamma counting; type: ADME, organism-based; details: in vivo, 336 h
Outline: (§1)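 OVCAR-3-bearing and healthy athymic mice given fractionated ip doses on the six-dose every-4-days schedule; tissues, tumor and lavaged cells γ-counted at necropsy, %ID/g; DNA-bound 125I in cells measured as cpm/cell.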

[8] = Biodistribution in uterus of athymic NCr mouse xenografted with human OVCAR-3 cells assessed per gram of tissue at an average 39.5 uCi/dose, ip administered 9 days after tumor implantation as six fractionated doses every 4 days measured after 2 weeks of last dose by gamma counting; type: ADME, organism-based; details: in vivo, 336 h; outline: as §1

SMILES	Activity [1]	Activity (OVCAR-3 [2])	half-life [3]	Drug uptake [4]	degraded at 24 h, 12.2 uCi [5]	Ratio [6]	Drug uptake (OVCAR-3 [7])	Activity (Mus musculus)	Drug uptake (Spleen)	Drug uptake [8]
C[C@]12CCC(=O)C[C@@H]1CC[C@@H]1[C@@H]2CC[C@]2(C)[C@@H](OC(=O)CCC(=O)O[C@H]3C[C@H](n4cc([125I])c(=O)[nH]c4=O)O[C@@H]3CO)CC[C@@H]12	Active	20%	60 days	> 95%	30%	1.4	–	–	–	–
C[C@]12CCC(=O)C[C@@H]1CC[C@@H]1[C@@H]2CC[C@]2(C)[C@@H](OC(=O)CCC(=O)O[C@H]3C[C@H](n4cc([125I])c(=O)[nH]c4=O)O[C@@H]3COP(=O)(O)O)CC[C@@H]12	–	–	–	–	–	–	tde	55.2%	0.043 %ID	0.027 %ID
